Measured values pooled from the literature.
Each line is one published result; the experiments were not run side by side.
Target: Serine/threonine-protein kinase MRCK alpha (CDC42BPA, Homo sapiens, UniProt Q5VT25)

| SMILES | test | conditions | measurement | result |
| --- | --- | --- | --- | --- |
| O=C1Nc2ccc(Cl)cc2C1=Cc1cc(Cl)c(O)c(Cl)c1 | cell-free assay | 0.5 µM | remaining signal | 96.1% |
| O=C(O)c1cc(-c2ccc(C3CCNCC3)cc2)c2ccc(-c3ccc(C(F)(F)F)cc3)cc2c1 | cell-free assay, competition with immobilised ligand | 1 µM | remaining binding | 100% |
| N#CCCc1ccc2c(c1)-c1[nH]c3ccc([N+](=O)[O-])cc3c1CC(=O)N2 | cell-free assay | 0.5 µM | remaining signal | 73.1% |
| C[C@H](NC(=O)c1cnc2n1[C@](C)(Cc1ccc(C#N)cc1)C(=O)N2c1cc(Cl)c(F)c(Cl)c1)C(=O)NC1(c2ccccn2)CC1 | cell-free assay, competition with immobilised ligand | 1 µM | remaining binding | 100% |
| O=C(Nc1cnn(-c2csc(C(=O)NC3COC3)c2)c1)Nc1ccccc1Cl | enzyme activity, inhibitor | 5 µM | remaining activity | 99.3% |
| Cc1ccc(NC(=O)c2ccc(C)c(C(F)(F)F)c2)cc1C#Cc1nn(C2CCC(O)CC2)c2ncnc(N)c12 (stereo not drawn) | cell-free assay, inhibitor | 10 µM | remaining signal | 101% |
| CC1=C(C#N)[C@@H](c2ccc3[nH]nc(C)c3c2)C(C#N)=C(c2ccc(Cl)cc2)N1 | cell-free assay, competition with immobilised ligand | 1 µM | remaining binding | 82.2% |
| CC(C)(O)[C@H]1CC[C@H](Nc2ccc3ncc(-c4cccc(C(F)(F)F)c4)n3n2)CC1 | enzyme activity, inhibitor | 1 µM | remaining activity | 95.8% |
| Cc1sc(C(=O)NC2COC2)cc1-n1cc(NC(=O)Nc2c(F)cccc2Cl)cn1 | enzyme activity, inhibitor | 10 µM | remaining activity | 104% |
| CCN(CC)CCNC(=O)c1c(C)[nH]c(/C=C2\C(=O)Nc3ccc(F)cc32)c1C | enzyme activity, inhibitor | 0.3 µM | inhibition | 8% |
| CCCOc1ccc(OC)c(F)c1C(=O)c1ccc(C(=O)N[C@@H]2CNC[C@H]2NC(=O)c2ccc3[nH]ncc3c2)cc1 | enzyme activity, inhibitor | 0.75 µM | remaining activity | 20% |
| CC(C)(O)c1cncc(-c2nc3ccc(F)cc3n2C2CC2)c1 | cell-free assay, competition with immobilised ligand | 1 µM | remaining binding | 100% |
| CNC(=O)c1cc(Oc2ccc(NC(=O)Nc3ccc(Cl)c(C(F)(F)F)c3)cc2)ccn1 | enzyme activity, inhibitor | 0.3 µM | inhibition | 9% |
| COc1cc(Cl)c(C(=O)N[C@@H](CN[C@H]2CC[C@@H](N)CC2)Cc2ccc(C#N)cc2)cc1-c1ccc(CN[C@H](C)c2ccc(C)cc2)o1 | enzyme activity, inhibitor | 1 µM | remaining activity | 99% |
| Cc1ccc(Nc2nccc(N(C)c3ccc4c(C)n(C)nc4c3)n2)cc1S(N)(=O)=O | enzyme activity, inhibitor | 10 µM | inhibition | 1% |
| CNCc1ccccc1-c1csc([C@@H](C)Nc2nc(C)nc3cc(OC)c(OC)cc23)c1 | cell-free assay, competition with immobilised ligand | 1 µM | remaining binding | 67% |
| CCN(CC)c1ccc(C2=NNC(=O)CC2C)cc1[N+](=O)[O-] (stereo not drawn) | enzyme activity, inhibitor | 10 µM | remaining activity | 78% |
| CSc1cccnc1N1CCN(Cc2nc3ccccc3[nH]2)CC1 | cell-free assay, competition with immobilised ligand | 1 µM | remaining binding | 100% |
| COc1cc2ncnc(Nc3ccc(Oc4ccccc4)c(C)c3C)c2cc1OC | enzyme activity, inhibitor | 1 µM | inhibition | -6% |
| CC(C)(C)c1nc2c(s1)c1nc(N)ncc1c1ccc(NS(=O)(=O)c3c(F)cccc3F)c(F)c12 | enzyme activity, inhibitor, radiometric | 1 µM | remaining activity | 82% |
| N#CC1(c2ccccn2)CCN(Cc2cc(C(=O)N3CCCC3)c(=O)n3ccccc23)CC1 | cell-free assay, competition with immobilised ligand | 1 µM | remaining binding | 84% |
